# Measured values reported in ChEMBL document CHEMBL3856271, “Bis-Michael Acceptors as Novel Probes to Study the Keap1/Nrf2/ARE Pathway” (J Med Chem, 2016).
# Experiments:
# Format in all cases: cell-based
# [1] = target: T1, Keap1/Nrf2 (Homo sapiens) (UniProt Q16236+Q14145); experiment: Inhibition of Keap1-Nrf2 interaction in HEK293T cells assessed as induction of ARE-luciferase gene expression at 20 uM after 24 hrs relative to control; details: HEK-293T
# Method in brief: (§1)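 HEK 293T cells (1 × 105) plated the day before transfection, transiently transfected with 0.1 μg ARE-luc (Nrf2 response element) plasmid by FuGENE6; next day treated with compounds (range 0–100 μM) or sulforaphane 10 μM as positive control for 24 h. Lysates read for luciferase activity; expressed as fold-induction. Cells grown in complete DMEM with 10% FBS, 37 °C, 5% CO2.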
# [2] = target: T1, Keap1/Nrf2 (Homo sapiens); experiment: Inhibition of Keap1-Nrf2 interaction in HEK293T cells assessed as induction of ARE-luciferase gene expression at 1 uM after 24 hrs relative to control; details: HEK-293T; method in brief: as §1
# [3] = target: T1, Keap1/Nrf2 (Homo sapiens); experiment: Inhibition of Keap1-Nrf2 interaction in HEK293T cells assessed as induction of ARE-luciferase gene expression at 100 uM after 24 hrs relative to control; details: HEK-293T; method in brief: as §1
# [4] = Toxicity in HEK293T cells assessed as mortality at 100 uM after 24 hrs LDH assay relative to control; details: human, hek-293t
# Method in brief: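 HEK 293T cells cultured in complete DMEM (10% FBS, antibiotics, sodium pyruvate, nonessential amino acids, 2 mM L-glutamine) at 37 °C, 5% CO2. Treated with increasing concentrations of Keap1 ligands for 24 h. Supernatants collected, cells lysed in 1% Triton, and LDH activity measured with buffer containing L(+)-lactic acid and NAD. Mortality reported when over 5%.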
# T1 sequence (Q14145 whole entry, looked up): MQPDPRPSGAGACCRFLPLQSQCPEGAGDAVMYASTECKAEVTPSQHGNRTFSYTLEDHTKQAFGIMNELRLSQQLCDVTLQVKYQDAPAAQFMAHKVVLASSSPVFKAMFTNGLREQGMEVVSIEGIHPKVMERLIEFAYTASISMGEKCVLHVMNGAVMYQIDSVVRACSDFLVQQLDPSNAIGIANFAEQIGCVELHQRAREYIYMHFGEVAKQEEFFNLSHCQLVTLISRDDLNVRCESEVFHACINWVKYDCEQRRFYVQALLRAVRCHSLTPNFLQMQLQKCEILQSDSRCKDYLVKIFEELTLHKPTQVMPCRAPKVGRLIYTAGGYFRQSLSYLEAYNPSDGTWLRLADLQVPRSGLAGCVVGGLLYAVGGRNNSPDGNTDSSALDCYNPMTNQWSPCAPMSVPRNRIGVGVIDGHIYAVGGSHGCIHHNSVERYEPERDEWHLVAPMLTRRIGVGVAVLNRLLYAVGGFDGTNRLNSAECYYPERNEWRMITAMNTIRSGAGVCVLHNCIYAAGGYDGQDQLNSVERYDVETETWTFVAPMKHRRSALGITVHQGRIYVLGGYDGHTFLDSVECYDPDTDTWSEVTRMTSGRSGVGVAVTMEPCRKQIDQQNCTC
# T1 sequence (Q16236 whole entry, looked up): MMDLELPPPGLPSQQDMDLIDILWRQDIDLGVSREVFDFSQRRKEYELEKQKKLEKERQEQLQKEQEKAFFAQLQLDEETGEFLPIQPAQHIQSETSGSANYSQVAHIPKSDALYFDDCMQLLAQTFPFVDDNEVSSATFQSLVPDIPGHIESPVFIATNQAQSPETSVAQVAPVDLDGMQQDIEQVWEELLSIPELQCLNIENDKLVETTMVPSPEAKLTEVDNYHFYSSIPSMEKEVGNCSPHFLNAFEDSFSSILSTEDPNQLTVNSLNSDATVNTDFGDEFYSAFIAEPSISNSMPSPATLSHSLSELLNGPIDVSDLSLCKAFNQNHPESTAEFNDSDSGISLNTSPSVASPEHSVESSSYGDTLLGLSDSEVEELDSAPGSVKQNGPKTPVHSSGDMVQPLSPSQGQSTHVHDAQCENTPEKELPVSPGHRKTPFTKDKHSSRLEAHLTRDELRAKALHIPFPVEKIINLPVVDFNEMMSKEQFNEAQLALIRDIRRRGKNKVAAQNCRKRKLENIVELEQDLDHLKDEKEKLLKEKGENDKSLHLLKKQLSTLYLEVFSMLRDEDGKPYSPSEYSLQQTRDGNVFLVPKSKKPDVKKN
Structure (SMILES),fold change (FC) [1],fold change (FC) [2],fold change (FC) [3],mortality [4] [%],Activity [4]
COC(=O)C1=CC(C)(C)CCC1O (stereo not drawn),1.85,1,1.29,–,–
CC1(C)C=C(Cl)C(=O)CC1,4.42,1.33,43.4,–,–
COC(=O)C1=CC(C)(C)CC(CC2CC(C)(C)C=C(C(=O)OC)C2=O)C1=O (stereo not drawn),3.6,4.49,101,24,–
COC(=O)C1=CC2(CC(CC3CC4(C=C(C(=O)OC)C3=O)OCCO4)C1=O)OCCO2 (stereo not drawn),2.76,0.94,15.9,12,–
COC(=O)C1(C)CC(C)(C)C=CC1=O (stereo not drawn),2.43,1.47,4.56,–,–
COC(=O)CCC1CC(C)(C)C=C(C(=O)OC)C1=O (stereo not drawn),1.24,0.68,5.96,–,–
C#CCC1CC(C)(C)C=C(C(=O)OC)C1=O (stereo not drawn),1.48,1.14,34.2,7,–
C=CCC1CC(C)(C)C=C(C(=O)OC)C1=O (stereo not drawn),2.05,1.34,25.3,–,Non-Toxic
C=CCOC(=O)C1=CC(C)(C)CCC1=O,4.36,1.39,94.8,17,–
COC(=O)C1=CC(C)(C)CC(CCCCC2CC(C)(C)C=C(C(=O)OC)C2=O)C1=O (stereo not drawn),–,8.23,–,–,–
COC(=O)C1=CC2(CC(CCCC3CC4(C=C(C(=O)OC)C3=O)OCCO4)C1=O)OCCO2 (stereo not drawn),1.05,1,30.9,9,–
COC(=O)C1=CC(C)(C)CCC1=O,6.46,1.36,50.6,–,Non-Toxic
CCCCCCC1CC(C)(C)C=C(C(=O)OC)C1=O (stereo not drawn),2,1.15,64.7,–,Non-Toxic
COC(=O)C1=CC2(CC(C)C1=O)OCCO2 (stereo not drawn),2.49,0.98,–,–,Non-Toxic
CC1(C)C=C(C(=O)O)C(=O)CC1,3.11,2,29.6,–,–
COC(=O)C1=CC(C)(C)CC(C/C=C/CC2CC(C)(C)C=C(C(=O)OC)C2=O)C1=O (stereo not drawn),–,15.2,–,–,–

Structure (SMILES),fold change (FC) [1],fold change (FC) [2],fold change (FC) [3],mortality [4] [%],Activity [4]
CC1(C)C=C(I)C(=O)CC1,1.16,1.22,17.4,–,–
CC1(C)C=C(CO)C(=O)CC1,0.77,0.72,1.46,–,–
COC(=O)C1=CC(C)(C)CC(C)C1=O (stereo not drawn),2.75,1.17,4.6,–,Non-Toxic
CCCCCCC1CC2(C=C(C(=O)OC)C1=O)OCCO2 (stereo not drawn),2.19,1.4,20.2,–,Non-Toxic
COC(=O)C1=CC(C)(C)CC(CCCC2CC(C)(C)C=C(C(=O)OC)C2=O)C1=O (stereo not drawn),248,4.71,–,–,–
COC(=O)C1=CC(C)(C)CC(CC(C)=O)C1=O (stereo not drawn),2.2,0.49,8.71,–,–
COC(=O)C1=CC(C)(C)CC(Cc2ccccc2)C1=O (stereo not drawn),0.92,0.95,48.5,–,Non-Toxic
COC(=O)C1=CC(C)(C)CC(CC#N)C1=O (stereo not drawn),2.22,1.03,17.1,–,–
COC(=O)C1CC(C)(C)C=CC1=O (stereo not drawn),3.2,1.05,41.9,–,–
CC1(C)C=C(COC(=O)C2=CC(C)(C)CCC2=O)C(=O)CC1,3.78,2.02,121,15,–
COC(=O)C1=CC(C)(C)CC(CC#CCC2CC(C)(C)C=C(C(=O)OC)C2=O)C1=O (stereo not drawn),–,52.5,–,–,–
CC1(C)C=C(COC(=O)C2CC(C)(C)CCC2=O)C(=O)CC1 (stereo not drawn),3.79,2.98,4.02,–,–
COC(=O)C1=CC(C)(C)CC(CC(F)(F)F)C1=O (stereo not drawn),1.54,0.54,17.9,11,–
COC(=O)C1=CC(C)(C)CC(CC(=O)OC(C)(C)C)C1=O (stereo not drawn),2,0.65,1.75,–,–
CC1(C)C=C(C(=O)OC(C)(C)C)C(=O)CC1,3.89,1.05,106,16,–
COC(=O)C1=CC(C)(C)C=CC1=O,3.39,1.35,10.3,–,–
